Experimental data reported in ChEMBL document CHEMBL1145431, “Improved anti-osteoporosis potency and reduced endometrial membrane hyperplasia during hormone replacement therapy with estrogen-RGD peptide conjugates” (2007).
Where a SMILES comes first, the peptide text is derived from it. The star is where a group is joined. Succinyl(O17-estradiol) = C[C@]12CC[C@@H]3c4ccc(O)cc4CC[C@H]3[C@@H]1CC[C@@H]2OC(=O)CCC(=O)*

Experiments:
Mus musculus [1] = test: Effect on dry weight of femurs in ovariectomized mouse at 0.1103 mmol/kg, ip once daily for 4 weeks; format: functional, Femur
Procedure, shortened: (§1)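 Female Kuiming mice (7 weeks, 30.7 ± 3.1 g) ovariectomized, sham group abdominorotomy. From day 5, i.p. once daily for 4 weeks at 110.3 × 10-3 mmol/kg in 0.5% CMC. Left femur cleaned, length measured, defatted in chloroform-methanol (2:1, 2 × 3 h), dried 120 °C 6 h for dry weight, ashed 800 °C 8 h. Mineral content = ash/dry weight. Ash dissolved in 6 N HCl and diluted. Ca by o-methylphenolphthalein complexone, P by molybdenum blue. Lungs and livers weighed directly.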

Mus musculus [2] = test: Increase in body weight in ovariectomized mouse at 0.1103 mmol/kg, ip once daily for 4 weeks; format: functional
Procedure, shortened: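 Female Kuiming mice (30.7 ± 3.1 g) underwent abdominal OVX; the sham group had abdominorotomy only. From day 5 after surgery, i.p. dosing once daily for 4 weeks at 110.3 × 10-3 mmol/kg in aqueous 0.5% CMC. Body weight was recorded on the day of the last administration.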

Mus musculus [3] = test: Effect on spleen weight in ovariectomized mouse at 0.1103 mmol/kg, ip once daily for 4 weeks; format: functional
Procedure, shortened: (§2)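 Female Kuiming mice (7 weeks old, 30.7 ± 3.1 g), abdominal OVX under pentobarbital (40.0 mg/kg i.p.). From day 5 after surgery, i.p. injection once daily for 4 weeks, compound in aqueous 0.5% CMC prepared just before use. The day after the last dose, mice were anesthetized and killed, and lungs, livers, spleens and uteri were removed and weighed directly. n = 12, ANOVA, p < 0.05.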

Mus musculus [4] = test: Effect on serum ALP lavel in ovariectomized mouse at 0.1103 mmol/kg, ip once daily for 4 weeks; format: functional
Procedure, shortened: (§3)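 OVX Kuiming mice dosed i.p. daily for 4 weeks in 0.5% CMC. Blood taken retro-orbitally on the day after the last dose, stood 30 min, spun at 3000 g for 20 min, serum stored at -20 °C. Calcium by o-methylphenolphthalein complexone, phosphorus by molybdenum blue, ALP by activity with disodium phenylphosphate substrate.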

Mus musculus [5] = test: Effect on mineral content in ovariectomized mouse at 0.1103 mmol/kg, ip once daily for 4 weeks; format: functional; procedure, shortened: as §1
Mus musculus [6] = test: Effect on liver weight in mouse at 0.1103 mmol/kg, po; format: functional
Procedure, shortened: (§4)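 Female Kuiming mice (7 weeks old, 30.7 ± 3.1 g) under abdominal OVX, sham group abdominorotomy only. From day 5 after surgery, dosed orally once daily for 4 weeks at 110.3 × 10-3 mmol/kg in 0.5% CMC (0.2 mL), vehicle group CMC alone. Blood drawn retro-orbitally, then left femur and organs removed under pentobarbital (40.0 mg/kg, i.p.).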

Mus musculus [7] = test: Effect on femur length in ovariectomized mouse at 0.1103 mmol/kg, ip once daily for 4 weeks; format: functional; procedure, shortened: as §1
Mus musculus [8] = test: Effect on spleen weight in mouse at 0.1103 mmol/kg, po; format: functional; procedure, shortened: as §4
Mus musculus [9] = test: Effect on serum phosphorus level in ovariectomized mouse at 0.1103 mmol/kg, ip once daily for 4 weeks; format: functional; procedure, shortened: as §3
Mus musculus [10] = test: Effect on liver weight in ovariectomized mouse at 0.110 mmol/kg, ip once daily for 4 weeks; format: functional; procedure, shortened: as §1
Mus musculus [11] = test: Effect on uterus weight in ovariectomized mouse at 0.1103 mmol/kg, ip once daily for 4 weeks; format: functional; procedure, shortened: as §2
Mus musculus [12] = test: Effect on serum phosphorous Concentration in mouse at 0.110 mmol/kg, po; format: functional
Procedure, shortened: (§5)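 Oral OVX Kuiming mouse model, dosed daily for 4 weeks at 110.3 × 10-3 mmol/kg in 0.5% CMC. Retro-orbital blood stood 30 min at room temperature and was spun at 3000 g for 20 min. Serum kept at -20 °C. Calcium read by o-methylphenolphthalein complexone, phosphorus by molybdenum blue, ALP by activity on disodium phenylphosphate substrate.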

Mus musculus [13] = test: Effect on lung weight in mouse at 0.1103 mmol/kg, po; format: functional; procedure, shortened: as §4
Mus musculus [14] = test: Effect on dry weight of femurs in mouse at 0.1103 mmol/kg, po; format: functional, Femur; procedure, shortened: as §4
Mus musculus [15] = test: Effect on calcium level in ovariectomized mouse at 0.1103 mmol/kg, ip once daily for 4 weeks; format: functional; procedure, shortened: as §1
Mus musculus [16] = test: Effect on calcium level in mouse at 0.1103 mmol/kg, po; format: functional; procedure, shortened: as §4
Mus musculus [17] = test: Effect on serum calcium level in ovariectomized mouse at 0.1103 mmol/kg, ip once daily for 4 weeks; format: functional; procedure, shortened: as §3
Mus musculus [18] = test: Effect on uterus weight in mouse at 0.1103 mmol/kg, po; format: functional
Mus musculus [19] = test: Effect on phosphorus level in ovariectomized mouse at 0.1103 mmol/kg, ip once daily for 4 weeks; format: functional; procedure, shortened: as §1
Mus musculus [20] = test: Effect on mineral content in mouse at 0.1103 mmol/kg, po; format: functional; procedure, shortened: as §4
Mus musculus [21] = test: Effect on serum ALP level in mouse at 0.1103 mmol/kg, po; format: functional; procedure, shortened: as §5
Mus musculus [22] = test: Effect on lung weight in ovariectomized mouse at 0.1103 mmol/kg, ip once daily for 4 weeks; format: functional; procedure, shortened: as §1
Mus musculus [23] = test: Effect on lenght of femur in mouse at 0.110 mmol/kg, po; format: functional; procedure, shortened: as §4
Mus musculus [24] = test: Effect on femur ash weight in ovariectomized mouse at 0.1103 mmol/kg, ip once daily for 4 weeks; format: functional; procedure, shortened: as §1
Mus musculus [25] = test: Effect on phosphorus level in mouse at 0.110 mmol/kg, po; format: functional; procedure, shortened: as §4
Mus musculus [26] = test: Effect on femur ash weight in mouse at 0.1103 mmol/kg, po; format: functional; procedure, shortened: as §4
Mus musculus [27] = test: Effect on serum calcium level in mouse at 0.1103 mmol/kg, po; format: functional; procedure, shortened: as §5

| Structure (SMILES) | Activity (Mus musculus [1]) [mg] | Activity (Mus musculus [2]) [g] | Activity (Mus musculus [3]) [mg] | Activity (Mus musculus [4]) [U/L] | Ratio (Mus musculus [5]) | Activity (Mus musculus [6]) [g] | Activity (Mus musculus [7]) [cm] | Activity (Mus musculus [8]) [mg] | Activity (Mus musculus [9]) [mmol/L] | Activity (Mus musculus [10]) [g] | Activity (Mus musculus [11]) [mg] | Activity (Mus musculus [12]) [mmol/L] | Activity (Mus musculus [13]) [mg] | Activity (Mus musculus [14]) [mg] | Activity (Mus musculus [15]) [%] | Activity (Mus musculus [16]) [%] | Activity (Mus musculus [17]) [mmol/L] | Activity (Mus musculus [18]) [mg] | Activity (Mus musculus [19]) [%] | Activity (Mus musculus [21]) [U/L] | also measured |
| --- | --- | --- | --- | --- | --- | --- | --- | --- | --- | --- | --- | --- | --- | --- | --- | --- | --- | --- | --- | --- | --- |
| C[C@]12CC[C@@H]3c4ccc(O)cc4CC[C@H]3[C@@H]1CC[C@@H]2OC(=O)CCC(=O)N[C@@H](CCCNC(=N)N)C(=O)NCC(=O)N[C@@H](CC(=O)O)C(=O)N[C@@H](CO)C(=O)O ({Succinyl(O17-estradiol)}-RGDS-OH) | 66.4 | 35.4 | 130 | 32.771 | 0.52 | 1.331 | 1.634 | 135 | 1.602 | 1.371 | 55.5 | 1.6 | 161 | 68.8 | 51.312 | 51.201 | 2.002 | 36.7 | 24.92 | 35.4 | Ratio (Mus musculus [20]): 51.5%; Activity (Mus musculus [22]): 151 mg; Activity (Mus musculus [23]): 1.654 cm; Activity (Mus musculus [24]): 34.4 mg; Activity (Mus musculus [25]): 24.885%; Activity (Mus musculus [26]): 29.3 mg; Activity (Mus musculus [27]): 2.04 mmol/L |
| CC(C)[C@H](NC(=O)[C@H](CC(=O)O)NC(=O)CNC(=O)[C@H](CCCNC(=N)N)NC(=O)CCC(=O)O[C@H]1CC[C@H]2[C@@H]3CCc4cc(O)ccc4[C@H]3CC[C@]12C)C(=O)O ({Succinyl(O17-estradiol)}-RGDV-OH) | 62.6 | 34.5 | 143 | 31.057 | 0.625 | 1.34 | 1.655 | 133 | 1.605 | 1.353 | 69.4 | 1.61 | 167 | 68.2 | 53.078 | 52.003 | 2.005 | 50.7 | 24.867 | 33.411 | Ratio (Mus musculus [20]): 52.5%; Activity (Mus musculus [22]): 167 mg; Activity (Mus musculus [23]): 1.645 cm; Activity (Mus musculus [24]): 35.8 mg; Activity (Mus musculus [25]): 24.879%; Activity (Mus musculus [26]): 33 mg; Activity (Mus musculus [27]): 2.03 mmol/L |
| C[C@]12CC[C@@H]3c4ccc(O)cc4CC[C@H]3[C@@H]1CC[C@@H]2OC(=O)CCC(=O)N[C@@H](CCCNC(=N)N)C(=O)NCC(=O)N[C@@H](CC(=O)O)C(=O)N[C@@H](Cc1ccccc1)C(=O)O ({Succinyl(O17-estradiol)}-RGDF-OH) | 66 | 34.8 | 142 | 31.486 | 0.533 | 1.338 | 1.635 | 142 | 1.605 | 1.391 | 71.2 | 1.6 | 167 | 62.7 | 52.798 | 51.903 | 2.005 | 38.2 | 24.665 | 35.511 | Activity (Mus musculus [22]): 164 mg; Activity (Mus musculus [23]): 1.638 cm; Activity (Mus musculus [24]): 34.8 mg; Activity (Mus musculus [25]): 24.9%; Activity (Mus musculus [26]): 30 mg; Activity (Mus musculus [27]): 2.04 mmol/L |
